Key:
[1] = system: MT4; test: Antiproliferative activity against human MT4 cells assessed as reduction of growth by MTT assay; type: functional, cell-based
How it was run: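 MT-4 lymphoblastoid T cells (ATCC) in RPMI 1640 with 10% FCS, penicillin/streptomycin, checked for mycoplasma. 1 × 10⁴ mock-infected cells per well with serial dilutions from a 100 mM DMSO stock. Incubated 4 days at 37 °C, viable cells counted by MTT. IC50 versus untreated controls by linear regression. Mean of three separate experiments.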

[2] = system: NCI-H23; test: Growth inhibition of human NCI-H23 cells after 48 hrs by sulforhodamine B assay; type: functional; conditions: NCI-H23, 48 h
How it was run: (§1)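 NCI screen panel. Five 10-fold concentrations from 10^-4 to 10^-8 M. Exposure for the last 48 h of a 72 h incubation. Growth estimated by sulforhodamine B protein assay. GI50 is the concentration giving 50% growth inhibition. Where that level was not reached or was exceeded, the value is given as above or below the highest or lowest concentration tested.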

[3] = system: PC-3; test: Growth inhibition of human PC3 cells after 48 hrs by sulforhodamine B assay; type: functional; conditions: PC-3, 48 h; how it was run: as §1
[4] = system: SF-268; test: Growth inhibition of human SF268 cells after 48 hrs by sulforhodamine B assay; type: functional; conditions: SF-268, 48 h; how it was run: as §1
[5] = system: UACC-62; test: Growth inhibition of human UACC62 cells after 48 hrs by sulforhodamine B assay; type: functional; conditions: UACC-62, 48 h
How it was run: (§2)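 NCI in vitro panel screen. Compounds tested at five 10-fold dilutions, 10^-4 to 10^-8 M. Cells in 96-well plates were exposed for the last 48 h of a 72 h incubation. Viability/growth was read by sulforhodamine B protein assay. GI50 is the concentration giving 50% growth inhibition. Values beyond the tested range are reported as greater or less than the maximum or minimum concentration.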

[6] = system: Malme-3M; test: Growth inhibition of human MALME-3M cells after 48 hrs by sulforhodamine B assay; type: functional; how it was run: as §1
[7] = system: HL-60(TB); test: Growth inhibition of human HL-60(TB) cells after 48 hrs by sulforhodamine B assay; type: functional; conditions: HL-60, 48 h
How it was run: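 NCI 60-cell-line screen protocol: cells exposed to compound at five 10-fold dilutions from 10^-4 to 10^-8 M for the last 48 h of a 72 h incubation. Sulforhodamine B protein assay estimated viability/growth. GI50 (50% growth inhibition) derived; where not reached or exceeded, reported as greater or less than the highest or lowest concentration tested.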

[8] = system: OVCAR-8; test: Growth inhibition of human OVCAR8 cells after 48 hrs by sulforhodamine B assay; type: functional; conditions: OVCAR-8, 48 h; how it was run: as §1
[9] = system: SK-OV-3; test: Growth inhibition of human SKOV3 cells after 48 hrs by sulforhodamine B assay; type: functional; conditions: SK-OV-3, 48 h; how it was run: as §1
[10] = system: RXF 393; test: Growth inhibition of human RXF393 cells after 48 hrs by sulforhodamine B assay; type: functional; conditions: RXF 393, 48 h; how it was run: as §1
[11] = system: UACC-257; test: Growth inhibition of human UACC257 cells after 48 hrs by sulforhodamine B assay; type: functional; conditions: UACC-257, 48 h; how it was run: as §2
[12] = system: IGROV-1; test: Growth inhibition of human IGROV1 cells after 48 hrs by sulforhodamine B assay; type: functional; conditions: IGROV-1, 48 h; how it was run: as §1
[13] = system: MOLT-4; test: Growth inhibition of human MOLT4 cells after 48 hrs by sulforhodamine B assay; type: functional; conditions: MOLT-4, 48 h; how it was run: as §1
[14] = system: NCI-H460; test: Growth inhibition of human NCI-H460 cells after 48 hrs by sulforhodamine B assay; type: functional; conditions: NCI-H460, 48 h; how it was run: as §1
[15] = system: OVCAR-4; test: Growth inhibition of human OVCAR4 cells after 48 hrs by sulforhodamine B assay; type: functional; conditions: OVCAR-4, 48 h; how it was run: as §1
[16] = system: HT-29; test: Growth inhibition of human HT-29 cells after 48 hrs by sulforhodamine B assay; type: functional; conditions: HT-29, 48 h; how it was run: as §1
[17] = system: NCI/ADR-RES; test: Growth inhibition of human NCI/ADR-RES cells after 48 hrs by sulforhodamine B assay; type: functional; how it was run: as §1
[18] = system: U-251; test: Growth inhibition of human U251 cells after 48 hrs by sulforhodamine B assay; type: functional; conditions: U-251, 48 h; how it was run: as §2
[19] = system: SNB-19; test: Growth inhibition of human SNB19 cells after 48 hrs by sulforhodamine B assay; type: functional; conditions: SNB-19, 48 h; how it was run: as §2
[20] = system: ACHN; test: Growth inhibition of human ACHN cells after 48 hrs by sulforhodamine B assay; type: functional; how it was run: as §1
[21] = system: HCT-116; test: Growth inhibition of human HCT116 cells after 48 hrs by sulforhodamine B assay; type: functional; conditions: HCT-116, 48 h; how it was run: as §1
[22] = system: BT-549; test: Growth inhibition of human BT549 cells after 48 hrs by sulforhodamine B assay; type: functional; conditions: BT-549, 48 h; how it was run: as §1
[23] = system: T47D; test: Growth inhibition of human T47D cells after 48 hrs by sulforhodamine B assay; type: functional; how it was run: as §2
[24] = system: COLO 205; test: Growth inhibition of human COLO205 cells after 48 hrs by sulforhodamine B assay; type: functional; conditions: COLO 205, 48 h; how it was run: as §1
[25] = system: EKVX; test: Growth inhibition of human EKVX cells after 48 hrs by sulforhodamine B assay; type: functional; how it was run: as §1
[26] = system: LOX IMVI; test: Growth inhibition of human LOXIMVI cells after 48 hrs by sulforhodamine B assay; type: functional; how it was run: as §1
[27] = system: HOP-92; test: Growth inhibition of human HOP92 cells after 48 hrs by sulforhodamine B assay; type: functional; conditions: HOP-92, 48 h; how it was run: as §1
[28] = system: MDA-MB-435; test: Growth inhibition of human MDA-MB-435 cells after 48 hrs by sulforhodamine B assay; type: functional; conditions: MDA-MB-435, 48 h; how it was run: as §1
[29] = system: TK-10; test: Growth inhibition of human TK10 cells after 48 hrs by sulforhodamine B assay; type: functional; conditions: TK-10, 48 h; how it was run: as §2
[30] = system: NCI-H322M; test: Growth inhibition of human NCI-H322M cells after 48 hrs by sulforhodamine B assay; type: functional; how it was run: as §1
[31] = system: KM12; test: Growth inhibition of human KM12 cells after 48 hrs by sulforhodamine B assay; type: functional; conditions: KM12, 48 h; how it was run: as §1
[32] = system: UO-31; test: Growth inhibition of human UO31 cells after 48 hrs by sulforhodamine B assay; type: functional; conditions: UO-31, 48 h; how it was run: as §2
[33] = system: A549; test: Growth inhibition of human A549 cells after 48 hrs by sulforhodamine B assay; type: functional; conditions: A549, 48 h; how it was run: as §1
[34] = system: OVCAR-3; test: Growth inhibition of human OVCAR-3 cells after 48 hrs by sulforhodamine B assay; type: functional; conditions: OVCAR-3, 48 h; how it was run: as §1
[35] = system: SF-295; test: Growth inhibition of human SF295 cells after 48 hrs by sulforhodamine B assay; type: functional; conditions: SF-295, 48 h; how it was run: as §1
[36] = system: 786-0; test: Growth inhibition of human 786-0 cells after 48 hrs by sulforhodamine B assay; type: functional; conditions: 786-0, 48 h; how it was run: as §1
[37] = Growth inhibition of human […] cells after 48 hrs by sulforhodamine B assay; type: functional; how it was run: as §1
[38] = system: SK-MEL-28; test: Growth inhibition of human SK-MEL-28 cells after 48 hrs by sulforhodamine B assay; type: functional; conditions: SK-MEL-28, 48 h; how it was run: as §1
[39] = system: SN12C; test: Growth inhibition of human SN12C cells after 48 hrs by sulforhodamine B assay; type: functional; how it was run: as §2
[40] = system: SK-MEL-5; test: Growth inhibition of human SK-MEL-5 cells after 48 hrs by sulforhodamine B assay; type: functional; conditions: SK-MEL-5, 48 h; how it was run: as §1
[41] = system: HOP-62; test: Growth inhibition of human HOP62 cells after 48 hrs by sulforhodamine B assay; type: functional; conditions: HOP-62, 48 h; how it was run: as §1
[42] = system: MDA-MB-231; test: Growth inhibition of human MDA-MB-231 cells after 48 hrs by sulforhodamine B assay; type: functional; conditions: MDA-MB-231, 48 h; how it was run: as §1
[43] = system: HCT-15; test: Growth inhibition of human HCT15 cells after 48 hrs by sulforhodamine B assay; type: functional; conditions: HCT-15, 48 h; how it was run: as §1
[44] = system: M14; test: Growth inhibition of human M14 cells after 48 hrs by sulforhodamine B assay; type: functional; conditions: M14, 48 h; how it was run: as §1
[45] = system: K562; test: Growth inhibition of human K562 cells after 48 hrs by sulforhodamine B assay; type: functional; conditions: K562, 48 h; how it was run: as §1
[46] = system: SK-MEL-2; test: Growth inhibition of human SK-MEL-2 cells after 48 hrs by sulforhodamine B assay; type: functional; conditions: SK-MEL-2, 48 h; how it was run: as §1
[47] = system: CAKI-1; test: Growth inhibition of human Caki1 cells after 48 hrs by sulforhodamine B assay; type: functional; conditions: CAKI-1, 48 h; how it was run: as §1
[48] = system: SNB-75; test: Growth inhibition of human SNB75 cells after 48 hrs by sulforhodamine B assay; type: functional; conditions: SNB-75, 48 h; how it was run: as §2
[49] = system: SW-620; test: Growth inhibition of human SW620 cells after 48 hrs by sulforhodamine B assay; type: functional; conditions: SW-620, 48 h; how it was run: as §2

SMILES: O=C(c1cccc2ccccc12)N1CCN(C(=O)c2cccc3ccccc23)C1=S
- IC50 [1]: 13 µM

SMILES: COC(=O)/C(=C\N1CCN(C(=O)c2ccco2)C1=S)C(C)=O
- GI50 [2]: 12.2 µM
- GI50 [3]: 18.1 µM
- GI50 [4]: 5.8 µM
- GI50 [5]: 11.5 µM
- GI50 [6]: 5.6 µM
- IC50 [1]: 7 µM
- GI50 [7]: 7.5 µM
- GI50 [8]: 27.8 µM
- GI50 [9]: 31.3 µM
- GI50 [10]: 4.4 µM
- GI50 [11]: 17.2 µM
- GI50 [12]: 10.4 µM
- GI50 [13]: 20.8 µM
- GI50 [14]: 2.3 µM
- GI50 [15]: 17.4 µM
- GI50 [16]: 15.8 µM
- GI50 [17]: 22.2 µM
- GI50 [18]: 5.5 µM
- GI50 [19]: 41.7 µM
- GI50 [20]: 4.1 µM
- GI50 [21]: 7.4 µM
- GI50 [22]: 3.5 µM
- GI50 [23]: 6 µM
- GI50 [24]: 12.6 µM
- GI50 [25]: 2.6 µM
- GI50 [26]: 1.6 µM
- GI50 [27]: 20.8 µM
- GI50 [28]: 4.5 µM
- GI50 [29]: 3.5 µM
- GI50 [30]: 12.4 µM
- GI50 [31]: 3 µM
- GI50 [32]: 13.5 µM
- GI50 [33]: 19.3 µM
- GI50 [34]: 2.7 µM
- GI50 [35]: 18.6 µM
- GI50 [36]: 11.2 µM
- GI50 [37]: 5.5 µM
- GI50 [38]: 9.1 µM
- GI50 [39]: 5.9 µM
- GI50 [40]: 5.3 µM
- GI50 [41]: 20.6 µM
- GI50 [42]: 9 µM
- GI50 [43]: 2.2 µM
- GI50 [44]: 10.7 µM
- GI50 [45]: 10.2 µM
- GI50 [46]: 15.2 µM
- GI50 [47]: 2.8 µM
- GI50 [48]: 21 µM
- GI50 [49]: 3.9 µM

SMILES: O=C(c1ccc(Cl)cc1)N1CCCN(C(=O)c2ccc(Cl)cc2)C1=S
- IC50 [1]: 38 µM

SMILES: O=C(c1ccc(Cl)cc1)N1CCN(C(=O)c2ccc(Cl)cc2)C1=S
- IC50 [1]: 9.9 µM

SMILES: O=C(c1cccc(Cl)c1)N1CCN(C(=O)c2cccc(Cl)c2)C1=S
- IC50 [1]: 35 µM

SMILES: Cc1ccc(C(=O)N2CCN(C(=O)c3ccc(C)cc3)C2=S)cc1
- IC50 [1]: 35 µM

SMILES: CC(C)(C)c1ccc(C(=O)N2CCN(C(=O)c3ccc(C(C)(C)C)cc3)C2=S)cc1
- IC50 [1]: > 100 µM

SMILES: Cc1ccc(C(=O)N2CCCN(C(=O)c3ccc(C)cc3)C2=S)cc1
- IC50 [1]: > 100 µM

SMILES: O=C(c1ccccc1Cl)N1CCCN(C(=O)c2ccccc2Cl)C1=S
- IC50 [1]: > 100 µM

SMILES: CC(C)(C)C(=O)N1CCN(C=O)C1=S
- IC50 [1]: 43 µM

SMILES: COc1ccc(C(=O)N2CCN(C(=O)c3ccc(OC)cc3)C2=S)cc1
- IC50 [1]: > 100 µM

SMILES: O=C(c1ccccc1Cl)N1CCN(C(=O)c2ccccc2Cl)C1=S
- IC50 [1]: 54 µM

SMILES: COc1cc(C(=O)N2CCCN(C(=O)c3cc(OC)c(OC)c(OC)c3)C2=S)cc(OC)c1OC
- IC50 [1]: > 100 µM

SMILES: O=C(c1ccccc1)N1CCCN(C(=O)c2ccccc2)C1=S
- IC50 [1]: > 100 µM

SMILES: O=CN1CCN(C(=O)/C=C/c2ccccc2)C1=S
- IC50 [1]: > 100 µM

SMILES: CC(C)(C)C(=O)/C(C#N)=C/N1CCN(C(=O)c2ccco2)C1=S
- IC50 [1]: 14 µM

SMILES: N#CC(C#N)=CN1CCN(C(=O)c2ccco2)C1=O
- IC50 [1]: > 100 µM
